pEC50: −log10 of the molar value. Activity calls are given as the source filed them. No cut-off for these calls is given here.
Assays:
[1] = Half life in KCl/HCl buffer by 31P-NMR analysis at pH 1.4; assay type: physicochemical
Outline: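 Sodium salt dissolved in KCl/HCl buffer pH 1.4 containing D2O, held at 37 °C. 31P NMR spectra taken at 15 min, 1 h or 24 h intervals, about every 24 h in multi-day runs. Hydrolysis rate taken from change in integration of one starting-material phosphate signal over time, fit to a pseudo-first-order model.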

P2Y purinoceptor 6 [2] = biological target: T1, P2Y purinoceptor 6 (Homo sapiens, UniProt Q15077); experiment: Agonist activity at human GFP-tagged P2Y6 receptor expressed in human 1321N1 cells assessed as intracellular calcium mobilization by fura2/AM-based fluorescence spectrophotometry; assay type: functional, cell-based
T1 sequence (Q15077 whole entry, the tested form may be a part): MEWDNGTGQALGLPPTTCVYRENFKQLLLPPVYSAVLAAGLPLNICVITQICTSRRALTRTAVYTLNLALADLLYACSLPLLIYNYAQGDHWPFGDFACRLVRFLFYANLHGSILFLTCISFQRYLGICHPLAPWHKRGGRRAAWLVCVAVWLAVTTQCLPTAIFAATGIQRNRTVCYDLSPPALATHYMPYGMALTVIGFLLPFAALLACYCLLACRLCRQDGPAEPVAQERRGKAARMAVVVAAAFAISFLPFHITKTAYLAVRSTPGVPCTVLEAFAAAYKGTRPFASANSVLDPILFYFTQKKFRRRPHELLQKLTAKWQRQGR
Outline: (§1)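 Human P2Y2, P2Y4 or P2Y6 receptors with GFP fusion, stably expressed in 1321N1 astrocytoma cells (no endogenous P2X/P2Y), selected with 0.5 mg/mL G418. Cells on coverslips at ~80% density were loaded with 2 µM fura 2/AM plus 0.02% pluronic acid in Na-HBS pH 7.4 for 30 min at 37 °C. Nucleotide was superfused at 37 °C, usually 10^-8 to ≥10^-5 M, sometimes to 10^-4 M. Read-out was 340/380 nm excitation ratio at 510 nm emission. Values are mean maximal amplitude ± SE.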

[3] = Agonist activity at P2Y6 receptor in New Zealand White rabbit osteoclasts assessed as intracellular calcium mobilization by fura2-based microfluorimetric technique; assay type: functional, cell-based; conditions: Oryctolagus cuniculus
P2Y purinoceptor 6 [4] = biological target: T1, P2Y purinoceptor 6; experiment: Ratio of UDP EC50 to compound EC50 for human GFP-tagged P2Y6 receptor
Outline: (§2)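 Human P2Y6 receptor-GFP construct stably expressed in 1321N1 astrocytoma cells (no endogenous P2X/P2Y). Cells loaded with 2 µM fura-2/AM plus 0.02% pluronic acid in Na-HBS (pH 7.4), 30 min, 37 °C. Superfused at 37 °C with nucleotide, usually 10^-8 M to at least 10^-5 M. [Ca2+]i read as 340/380 nm excitation ratio, emission 510 nm. EC50 from concentration–response curves.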

P2Y purinoceptor 4 [5] = biological target: T2, P2Y purinoceptor 4 (Homo sapiens, UniProt P51582); experiment: Agonist activity at human GFP-tagged P2Y4 receptor expressed in human 1321N1 cells assessed as intracellular calcium mobilization up to 100 uM by fura2/AM-based fluorescence spectrophotometry; assay type: functional, cell-based; outline: as §1
T2 sequence (P51582 whole entry): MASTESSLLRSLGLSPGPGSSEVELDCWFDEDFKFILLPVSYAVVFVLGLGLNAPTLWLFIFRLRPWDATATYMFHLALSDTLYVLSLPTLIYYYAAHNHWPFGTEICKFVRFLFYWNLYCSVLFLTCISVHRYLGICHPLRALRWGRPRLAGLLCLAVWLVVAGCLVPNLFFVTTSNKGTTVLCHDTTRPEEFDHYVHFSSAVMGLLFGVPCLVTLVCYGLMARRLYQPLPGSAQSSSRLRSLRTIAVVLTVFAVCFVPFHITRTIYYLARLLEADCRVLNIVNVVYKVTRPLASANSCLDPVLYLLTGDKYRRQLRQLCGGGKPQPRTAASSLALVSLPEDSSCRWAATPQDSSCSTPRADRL

[6] = biological target: P2Y purinoceptor 2 (Homo sapiens) (UniProt P41231); experiment: Agonist activity at human GFP-tagged P2Y2 receptor expressed in human 1321N1 cells assessed as intracellular calcium mobilization up to 100 uM by fura2/AM-based fluorescence spectrophotometry; assay type: functional, cell-based; outline: as §1
P2Y purinoceptor 2 (Homo sapiens), sequence (P41231 whole entry): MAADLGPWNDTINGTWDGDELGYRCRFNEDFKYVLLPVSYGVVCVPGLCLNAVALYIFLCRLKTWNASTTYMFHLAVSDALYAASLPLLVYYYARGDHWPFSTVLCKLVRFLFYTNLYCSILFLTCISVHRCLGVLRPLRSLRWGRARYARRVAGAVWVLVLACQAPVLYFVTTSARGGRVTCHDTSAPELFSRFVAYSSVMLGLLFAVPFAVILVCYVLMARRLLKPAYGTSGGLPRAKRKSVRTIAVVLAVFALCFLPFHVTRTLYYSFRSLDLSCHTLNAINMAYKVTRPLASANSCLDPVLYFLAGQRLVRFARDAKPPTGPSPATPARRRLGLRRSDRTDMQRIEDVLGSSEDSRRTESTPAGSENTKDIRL

P2Y purinoceptor 6 [7] = biological target: T1, P2Y purinoceptor 6; experiment: Agonist activity at human P2Y6 receptor; assay type: functional; outline: as §2
[8] = Half life in human serum by HPLC analysis; assay type: ADME, cell-free
Outline: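 Compound (0.1 mg) incubated with human blood serum and RPMI-1640 medium at 37 °C for 0–24 h. Samples taken at 0.5–12 h intervals, heated to 80 °C for 30 min, treated with CM Sephadex and extracted with chloroform. Analysed by reverse-phase HPLC. Degradation from peak integration, corrected against a serum-free control given the same workup.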

P2Y purinoceptor 4 [9] = biological target: T2, P2Y purinoceptor 4; experiment: Agonist activity at human GFP-tagged P2Y4 receptor expressed in human 1321N1 cells assessed as intracellular calcium mobilization by fura2/AM-based fluorescence spectrophotometry; assay type: functional, cell-based; outline: as §1

Structure (SMILES) | pEC50 (P2Y purinoceptor 6 [2]) | Activity (P2Y purinoceptor 4 [5]) | Activity [6] | also measured
BP(=O)(OC[C@H]1O[C@@H](n2cc(OC)c(=O)[nH]c2=O)[C@H](O)[C@@H]1O)OP(=O)(O)O (stereo partly specified) |  |  |  | half-life [1]: 16.9 h
B[P@](=O)(OC[C@H]1O[C@@H](n2cc(OC)c(=O)[nH]c2=O)[C@H](O)[C@@H]1O)O[P@@](=O)(O)OP(=O)(O)O | 4.70 |  |  | 
O=c1ccn([C@@H]2O[C@H](COP(=O)(O)OP(=O)(O)OP(=O)(O)OC[C@H]3O[C@@H](n4ccc(=O)[nH]c4=O)[C@@H]4OC(Cc5ccccc5)O[C@@H]43)[C@@H](O)[C@H]2O)c(=O)[nH]1 (stereo partly specified) |  |  |  | pEC50 [3]: 6.85
B[P@@](=O)(OC[C@H]1O[C@@H](n2cc(OC)c(=O)[nH]c2=O)[C@H](O)[C@@H]1O)OP(=O)(O)OP(=O)(O)OC[C@H]1O[C@@H](n2cc(OC)c(=O)[nH]c2=O)[C@H](O)[C@@H]1O | 7.22 | inactive | inactive | Ratio EC50 (P2Y purinoceptor 6 [4]): 2.5
O=c1ccn([C@@H]2O[C@H](COP(=O)(O)OP(=O)(O)S)[C@@H](O)[C@H]2O)c(=O)[nH]1 (stereo partly specified) |  |  |  | pEC50 (P2Y purinoceptor 6 [7]): 7.55
B[P@](=O)(OC[C@H]1O[C@@H](n2cc(OC)c(=O)[nH]c2=O)[C@H](O)[C@@H]1O)OP(=O)(O)OP(=O)(O)OC[C@H]1O[C@@H](n2cc(OC)c(=O)[nH]c2=O)[C@H](O)[C@@H]1O | 5.66 | inactive | inactive | 
B[P@@](=O)(OC[C@H]1O[C@@H](n2ccc(=O)[nH]c2=O)[C@H](O)[C@@H]1O)OP(=O)(O)O |  |  |  | half-life [8]: 17 h; half-life [1]: 16.8 h
B[P@](=O)(OC[C@H]1O[C@@H](n2cc(OC)c(=O)[nH]c2=O)[C@H](O)[C@@H]1O)OP(=O)(O)OP(=O)(O)O |  | inactive | inactive | 
BP(=O)(OP(=O)(O)OC[C@H]1O[C@@H](n2cc(OC)c(=O)[nH]c2=O)[C@H](O)[C@@H]1O)OP(=O)(O)OC[C@H]1O[C@@H](n2cc(OC)c(=O)[nH]c2=O)[C@H](O)[C@@H]1O | 6.70 | inactive | inactive | 
B[P@](=O)(OC[C@H]1O[C@@H](n2cc(OC)c(=O)[nH]c2=O)[C@H](O)[C@@H]1O)OP(=O)(O)O | 5.37 | inactive | inactive | 
O=c1ccn([C@@H]2O[C@H](COP(=O)(O)OP(=O)(O)OP(=O)(O)O)[C@@H](O)[C@H]2O)c(=O)[nH]1 [URIDINE TRIPHOSPHATE] |  |  |  | pEC50 (P2Y purinoceptor 4 [9]): 6.05
B[P@@](=O)(OC[C@H]1O[C@@H](n2cc(OC)c(=O)[nH]c2=O)[C@H](O)[C@@H]1O)OP(=O)(O)OP(=O)(O)O | 4.95 | inactive | inactive | 
B[P@@](=O)(OC[C@H]1O[C@@H](n2cc(OC)c(=O)[nH]c2=O)[C@H](O)[C@@H]1O)OP(=O)(O)O |  | inactive | inactive | Ratio EC50 (P2Y purinoceptor 6 [4]): 19
COc1cn([C@@H]2O[C@H](COP(=O)(O)OP(=O)(O)OP(=O)(O)OC[C@H]3O[C@@H](n4cc(OC)c(=O)[nH]c4=O)[C@H](O)[C@@H]3O)[C@@H](O)[C@H]2O)c(=O)[nH]c1=O | < 5.00 | inactive | inactive | 

Source: ChEMBL document CHEMBL2086311, “UDP made a highly promising stable, potent, and selective P2Y6-receptor agonist upon introduction of a boranophosphate moiety” (Bioorg Med Chem, 2012)
